Experimental data as given in ChEMBL document CHEMBL2396552, “Novel inhibitors of a Grb2 SH3C domain interaction identified by a virtual screen” (Bioorg Med Chem, 2013).
Activity calls are given as the source filed them.

Assays:
[1] = target: T1, Growth factor receptor-bound protein 2 (Homo sapiens, UniProt P62993); experiment: Binding affinity to GST-tagged Grb2 SH3C domain (unknown origin) using biotinylated Gab2b peptide as substrate at 5 mM by SDS-PAGE analysis
Outline: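 Purified GST–Grb2 SH3C (10 µg/sample) was pre-incubated with compound at 5 mM, in duplicate, for 2 h at 4 °C. Streptavidin beads carrying biotinylated Gab2b peptide were then added for 30 min. After PBS-T washes, bound protein was resolved by SDS-PAGE, Coomassie-stained and scored by densitometry relative to the no-inhibitor control (100%).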
Target sequence in this assay (P62993 whole entry, looked up, the tested form may be a part): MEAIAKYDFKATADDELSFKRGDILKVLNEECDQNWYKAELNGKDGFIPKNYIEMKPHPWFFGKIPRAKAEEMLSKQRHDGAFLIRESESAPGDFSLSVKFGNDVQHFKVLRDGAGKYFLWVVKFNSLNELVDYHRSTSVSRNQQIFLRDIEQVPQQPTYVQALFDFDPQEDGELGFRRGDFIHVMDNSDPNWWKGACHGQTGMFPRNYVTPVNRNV

[2] = target: T1, Growth factor receptor-bound protein 2; experiment: Binding affinity to wild type human Grb2 SH3C domain at 50 to 100 uM by SPR assay
Outline: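 Untagged Grb2 SH3C was amine-coupled to a CM5 chip at about 1500 RU. Compounds at 50 and 100 µM in HBS-N (10 mM Hepes pH 7.4, 150 mM NaCl) with 5% DMSO and 0.01% Tween 20 were injected for 120 s at 40 µL/min and 25 °C. Responses were double-referenced. Binders were defined by a response of at least 5 RU at 100 µM, derived from a KD cutoff of ≤1 mM.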
Target sequence in this assay (P62993 whole entry, looked up, the tested form may be a part): as above

[3] = target: T1, Growth factor receptor-bound protein 2; experiment: Binding affinity to Grb2 SH3C domain (unknown origin) at 1 mM by isothermal titration calorimetry
Outline: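 ITC at 25 °C used 20 µM purified Grb2 SH3C in the cell, in 50 mM Hepes pH 7.5, 50 mM NaCl, 0.5% DMSO. Compound at 1 mM in the same buffer was titrated in: one 4 µL injection followed by 18 injections of 15 µL.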
Target sequence in this assay (P62993 whole entry, looked up, the tested form may be a part): as above

[4] = target: T1, Growth factor receptor-bound protein 2; experiment: Binding affinity to wild type human Grb2 SH3C domain at > 200 uM by SPR assay
Target sequence in this assay (P62993 whole entry, looked up, the tested form may be a part): as above

[5] = target: T1, Growth factor receptor-bound protein 2; experiment: Competitive inhibition of GST-tagged Grb2 SH3C domain (unknown origin)-Gab2 interaction incubated 2 hrs prior to biotinylated Gab2b peptide addition measured after 30 mins by SDS-PAGE analysis
Outline: (§1)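 Concentration-response format of the bead pull-down. GST–Grb2 SH3C (10 µg) was pre-incubated 2 h at 4 °C with increasing compound concentrations in Tris pH 7.5 buffer containing 5% DMSO. Biotin-Gab2b peptide–streptavidin beads were added for 30 min. Bound protein was measured by SDS-PAGE/Coomassie densitometry, normalized to the no-inhibitor sample, and fitted to a sigmoidal inhibition model by nonlinear regression. Gels represent 4–6 repeats.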
Target sequence in this assay (P62993 whole entry, the tested form may be a part): as the sequence (P62993 whole entry, looked up, the tested form may be a part) above

[6] = target: T1, Growth factor receptor-bound protein 2; experiment: Inhibition of GST-tagged Grb2 SH3C domain (unknown origin)-Gab2 interaction up to 20 mM incubated 2 hrs prior to biotinylated Gab2b peptide addition measured after 30 mins by SDS-PAGE analysis; outline: as §1
Target sequence in this assay (P62993 whole entry, looked up, the tested form may be a part): as above

SMILES	Activity [1]	further results
CC1(C)N=C(N)N=C(N)N1c1cccc(CO)c1	inactive	–
Cn1cnc(N)c2ncnc1-2	inactive	–
N=C(NC1CCC(C2CCC(N)CC2)CC1)C(=N)NC1CCC(C2CCC(N)CC2)CC1 (configuration not stated)	> 20%	Activity [2]: Active
CC1(C)N=C(N)N=C(N)N1c1cccc(CCCCc2cccc(N)c2)c1	> 20%	Activity [2]: Active; Activity [3]: inactive; Activity [4]: Active; IC50 [5]: 5.7 mM
NC=C1C(=O)NC(=O)NC1=O	inactive	–
Cn1c(N)nc2nc[nH]c2c1=O	inactive	–
Cn1c(CCNC(=N)CSS(=O)(=O)O)nc2ccccc21	inactive	–
CC1(C)N=C(N)N=C(N)N1c1cccc(OCc2cccc(N)c2)c1	inactive	Activity [2]: Active
NCCN1CCN=C1C1=NCCN1CCN	inactive	–
Nc1nc(N)c2cnnn2n1	inactive	–
C/C(=N\NC(=N)N)c1cnc(C)nc1C	inactive	–
Cc1ccc(C(/C=C/c2ccccc2)=N/NC(=N)N)cc1	> 20%	Activity [2]: Active
Cc1nnc2c3nccnc3c(N)nn12	inactive	–
CC1(C)N=C(N)N=C(N)N1c1cccc(OCC#N)c1	> 20%	inhibition [6]: Active; Activity [2]: Active; Activity [4]: Active
NC[C@@H]1[C@@H](CN)[C@H]2C=C[C@@H]1CC2	> 20%	–
CC(=O)c1ccc(/N=N/c2c(N)nc(N)nc2N)cc1	> 20%	Activity [2]: Active
Nc1n[nH]c(=O)n2ncnc12	inactive	–

SMILES	Activity [1]	further results
CC1(C)N=C(N)N=C(N)N1c1cccc(OCCOc2cccc(N)c2)c1	inactive	Activity [2]: Active
Nc1n[nH]c2cc(O)[nH]c(=O)c12	> 20%	–
N=C(NC1=NCCN1)C(=N)NC1=NCCN1	inactive	–
Nc1nsc2nc3ccccc3cc12	inactive	–
NC1CCC(NC2CCC(N)CC2)CC1 (configuration not stated)	> 20%	Activity [2]: Active
NC(C(=O)O)C(O)c1c[nH]cn1 (configuration not stated)	inactive	–
CN1CC(=O)N=C(N)N=C1N	inactive	–
CN1C[C@@H]2[C@@H](N)N=C(N)N[C@@H]2C1(C)C	inactive	–
CC1(C)N=C(N)N=C(N)N1c1cccc(/C=C/C=C/c2cccc([N+](=O)[O-])c2)c1	> 20%	Activity [2]: Active; Activity [3]: inactive; Activity [4]: Active; IC50 [5]: 0.32 mM
Cc1ccc(O)c(C2CC(=O)NC(N)=N2)c1 (configuration not stated)	inactive	Activity [2]: Active
Nc1nc(N)n(Cc2ccc3c(c2)OCO3)n1	inactive	–
C1CN=C(C2=NCCCN2)NC1	inactive	–
NC1=NS(=O)(=O)Nc2nn(-c3ccccc3)nc21	inactive	–
Cc1cnc2c(c1)CCCC2C(N)=S (configuration not stated)	> 20%	–
N=C(NCCN)C(=N)NCCN	inactive	–
CC1(C)N=C(N)N=C(N)N1c1cc(C(F)(F)F)cc(C(F)(F)F)c1	inactive	–
CC(CC(=N)N)NC(=O)C1CCC(N)=N1 (configuration not stated)	inactive	–
